Measured values gathered from unrelated publications.
pIC50: −log10 of the molar value.
Effect on: cell growth or viability

COc1cc(OC)c(/C=C/S(=O)(=O)Nc2ccc(OC)c(N)c2)c(OC)c1
pIC50 (N417; trypan blue; 96 h): 8.40

COc1cc(-c2ncn(/C=C\C(=O)OC(C)C)n2)cc(C(F)(F)F)c1
pIC50 (F-36P; 72 h): 7.20

CCCCCc1ccc(-c2cnc3c(n2)CCCC3)cc1
pIC50 (MCF-10A; 48 h): < 4.30

CCN1CCN(Cc2ccc(Nc3ncc(F)c(-c4cc(F)c5nc(C)n(C(C)C)c5c4)n3)nc2)CC1
pIC50 (4T1; CCK-8): < 5.70

COc1ccc(CCN(C)CCc2ccc(OC)c(OC)c2)cc1OC
pIC50 (CAL-27; 72 h): < 4.70

CC(C)c1cccc(C(C)C)c1-n1c(Cl)c(Cl)n(-c2c(C(C)C)cccc2C(C)C)c1=[Se]
pIC50 (HCT-15; MTT; 72 h): 4.85

O=C(Nc1nnnn1C1CCCCC1)c1ccc2ccccc2c1
pIC50 (MCF-10A; 48 h): 4.09

O=C(c1cc(Cl)c(Cl)[nH]1)c1c(O)ccc(Cc2cc(C(c3csc(-c4ccccc4O)n3)c3ccc(O)c(C(=O)c4cc(Cl)c(Cl)[nH]4)c3O)c(O)c(C(=O)c3cc(Cl)c(Cl)[nH]3)c2O)c1O (centres unmarked)
IC50 (MDCK; MTT; 72 h): 28 µg/mL

COc1ccc(-c2cnc3c(n2)CCCC3)nc1
pIC50 (MCF-10A; 48 h): < 4.30

COc1cc(C2Oc3cc([C@H]4Oc5cc(O)cc(O)c5C(=O)[C@@H]4O)ccc3OC2CO)ccc1O (some centres unmarked)
pIC50 (SNU-423; CCK-8; 72 h): 4.73

COc1ccc2c(c1OC)C(=O)O[C@@H]2[C@H]1c2c(cc3c(c2OC)OCO3)CCN1C
pIC50 (CAL-27; 72 h): 4.77

Cc1cn([C@H]2C[C@H](N=[N+]=[N-])[C@@H](CO)O2)c(=O)[nH]c1=O
pIC50 (VCaP; CCK-8; 72 h): < 4.52

CCCCc1cccc(-c2cnc3c(n2)CCCC3)c1
pIC50 (MCF-10A; 48 h): < 4.30

CN(C)c1ccc2cc(C(=O)N[C@@H](CCCNC(=N)CCl)C(=O)NCc3ccccc3)ccc2c1
pIC50 (4T1; 48 h): 4.92

CC(C)C[C@H](NC(=O)[C@H](Cc1ccccc1)NC(=O)c1cnccn1)B(O)O
pIC50 (SCLC-21H; ATP luminescence): 7.96

Cc1cc(NC(=O)c2cccc3cc(-c4cccc5[nH]nc(N)c45)ccc23)ccc1F
pIC50 (GL261; CCK-8; 72 h): < 4.70

CN(C)CC[C@@H](c1ccc(Cl)cc1)c1ccccn1
pIC50 (CAL-27; 72 h): < 4.70

O=C(C=C[c-]1cccc1)c1ccc[nH]1.[Fe+2].c1cc[cH-]c1
pIC50 (4T1; MTT; 72 h): 4.12

CNC(=O)c1ccc(N2C(=S)N(c3cnc(C#N)c(C(F)(F)F)c3)C(=O)C23CCC3)cc1F
pIC50 (VCaP; ATP luminescence; 6 days): 6.41

O=C(NC(=S)NCCCNC(=S)NC(=O)c1ccc2ccccc2c1)c1ccc2ccccc2c1
pIC50 (MCF-10A; 48 h): 4.04

CCN(CC)CCNC(=O)COc1ccc(OC)cc1
pIC50 (CAL-27; 72 h): < 4.70

COc1cc(Nc2nccc(-c3cnn4nc(OC)ccc34)n2)cc(C(F)(F)F)c1
pIC50 (OVK18; ATP luminescence): 6.39

COc1nc(SC)nc(OC)c1C(=O)/C=C/[c-]1cccc1.[Fe+2].c1cc[cH-]c1
pIC50 (4T1; MTT; 72 h): 3.67

CCCCc1ccc2[nH]c(NC(=O)OC)nc2c1
pIC50 (GTL 16; CCK-8; 72 h): 6.55

c1ccc(-c2cccc(-c3cnc4c(n3)CCCC4)c2)cc1
pIC50 (MCF-10A; 48 h): < 4.30

O=C1CCCCC1C1C2C=CC=CC1C(C1CC1)=C2 (centres unmarked)
pIC50 (K562; flow cytometry): 7.77

CC(C)c1ccccc1S(=O)(=O)c1cc(N)c2ncccc2c1[N+](=O)[O-]
pIC50 (CAL-27; 72 h): < 4.70

C=C1CC[C@@H]2[C@](C)(CO)[C@H](O)CC[C@@]2(C)[C@@H]1C/C=C1/C(=O)OC[C@H]1O
pIC50 (VCaP; CCK-8; 72 h): 4.69

COc1cc2nc(N3CCN(C(=O)c4ccco4)[C@H]4CCCC[C@H]43)nc(N)c2cc1OC (racemic)
pIC50 (CAL-27; 72 h): 4.88

CCOc1ccc(-c2cnc3c(n2)CCCC3)cc1
pIC50 (MCF-10A; 48 h): < 4.30

CC(=O)CC(c1ccccc1)c1c(O)c2ccccc2oc1=O (centres unmarked)
pIC50 (CAL-27; 72 h): < 4.70

CCOc1cccc(-c2cnc3c(n2)CCCC3)c1
pIC50 (MCF-10A; 48 h): 4.51
